Bioassay records from PubChem.
ABCB6 inh MLPCN: inhibitors of human ABC transporter ABCB6; K562-ABCB6 porphyrin accumulation, flow cytometry, 1 h; stronger effect = lower value; fluorescence ratio to DMSO, % at 10 µM; actives 0.19% (n = 360,000); AID 602162;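 active = fluorescence ratio to DMSO below 75%, the collection mean minus 3 SD; inconclusive = too few cells collected in the well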;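 also: signal is porphyrin accumulated inside mitochondria; lower ratio means ABCB6 inhibition with less porphyrin fluorescence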
Target sequence (Q9NP58 whole entry, looked up): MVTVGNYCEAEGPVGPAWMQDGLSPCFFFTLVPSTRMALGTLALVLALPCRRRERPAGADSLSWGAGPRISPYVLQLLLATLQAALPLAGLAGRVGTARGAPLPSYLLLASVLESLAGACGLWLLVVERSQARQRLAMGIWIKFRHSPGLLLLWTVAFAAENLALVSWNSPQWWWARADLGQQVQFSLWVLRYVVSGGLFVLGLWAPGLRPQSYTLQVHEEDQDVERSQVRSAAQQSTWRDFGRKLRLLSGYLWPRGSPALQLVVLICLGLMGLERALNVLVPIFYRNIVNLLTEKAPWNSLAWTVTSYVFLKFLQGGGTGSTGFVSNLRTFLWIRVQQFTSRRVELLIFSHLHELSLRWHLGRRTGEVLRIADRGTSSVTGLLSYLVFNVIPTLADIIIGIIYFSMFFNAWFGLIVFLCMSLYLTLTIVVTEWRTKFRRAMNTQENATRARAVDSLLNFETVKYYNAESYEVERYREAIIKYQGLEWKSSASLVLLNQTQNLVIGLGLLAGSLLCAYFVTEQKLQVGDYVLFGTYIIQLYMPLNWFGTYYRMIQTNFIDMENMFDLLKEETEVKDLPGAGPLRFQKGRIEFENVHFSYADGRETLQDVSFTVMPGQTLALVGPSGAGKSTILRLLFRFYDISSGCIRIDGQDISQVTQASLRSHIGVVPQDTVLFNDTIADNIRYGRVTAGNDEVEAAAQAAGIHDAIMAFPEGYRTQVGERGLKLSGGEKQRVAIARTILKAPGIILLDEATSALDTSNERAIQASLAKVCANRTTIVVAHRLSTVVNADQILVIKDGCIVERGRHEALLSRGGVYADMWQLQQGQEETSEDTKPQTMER
V-ATPase pHluor: alters yeast V-ATPase proton transport; S. cerevisiae, pHLuorin cytosolic pH fluorescence; response, % at 10 µM; actives 0.37% (n = 350,000); in the data active = response mostly above about 7.3%, no sharp cut-off; inactive = mostly below about 5.4%; also: actives read high
Cl transport mod: modulates chloride dependent transport by human KCC2 | Q9H2X9 | KCC2 cells, thallium flux FluoZin-2 fluorescence | B-score of Tl+ flux slope (higher = more flux/activation; lower = inhibition) at 10 µM | actives 2.2% (n = 190,000) | AID 1456;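 active = thallium flux slope and its plate-corrected score both differing from the plate sample mean at a set confidence after two filtering rounds, in either direction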;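 also: slope of fluorescence scaled to starting intensity during 10 to 20 s after thallium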
Dynein transport: dynein cargo transport inhibition; 3617.4 mouse cells, GR-EGFP nuclear translocation imaging; test concentration mostly 20 µM; stimulated with dexamethasone, 1 µM; stronger effect = lower value; z-score, hits read low; actives 0.47% (n = 220,000);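 active = plate z-score of nuclear minus cytoplasmic receptor signal below a set negative limit, without overly bright fluorescence or cell loss, cut at about -3.5 in these data, passing the limit was not always enough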;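 also: z-score of nuclear minus cytoplasmic ring GR-EGFP intensity difference per well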
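Schedule: 48 h induction, then 1 h compound, then 30 min agonist, 37 °C. Buffer or medium: tetracycline-free induction medium containing charcoal-stripped FBS. Reagent: 1.0 µM final dexamethasone stimulus. Evaluation: nuclear versus cytoplasmic GR-EGFP signal, averaged per well. Signal: high-content fluorescence imaging after fixation.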
pCIP destab: compounds decreasing mouse p/CIP protein stability. F442A p/CIP-EGFP cells, EGFP fluorescence, 16 h. decrease of EGFP signal, % at 10 µM. actives 0.01% (n = 290,000). AID 1984;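 active = EGFP signal decrease of at least 30% at 10 µM or well 3 SD below plate mean, unless failing retest; inactive = the rest, including hits failing retest or dose response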
Dynein inh conf: dynein cargo transport inhibition, confirmation | shares compounds with Dynein transport | 3617.4 GR-EGFP nuclear translocation imaging, dexamethasone-induced | actives 69% (n = 1,000) | calls only at 20 µM;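 active = inhibition of receptor movement into the nucleus at or above a set limit in both runs, with normal cell brightness and cell count; inconclusive = limit reached in only one run, brightness and count normal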;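 also: dexamethasone at 1 µM final in well for 30 min; nuclear minus cytoplasmic GR-EGFP mean intensity difference in channel 2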
KCC2 sec1: KCC2 (human) modulation, secondary assay | actives 15% (n = 3,700) | shares compounds with Cl transport mod | HEK293-KCC2, thallium flux, FluoZin2 fluorescence; stronger effect = higher value | normalised thallium flux (F/F0 slope) at 10 µM;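 active = thallium flux slope above the same plate's solvent-only control mean plus 3 SD; inconclusive = the two replicate wells disagree; inactive = no significant difference from solvent-only control wells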
KCC2 bumet counter: bumetanide-insensitive thallium flux in KCC2 cells with ouabain, counter-screen. actives 49% (n = 3,700). normalized thallium flux at 10 µM. AID 1714. shares compounds with Cl transport mod. HEK293-KCC2 + bumetanide/ouabain, thallium flux FluoZin2; stronger effect = higher value;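 active = thallium entry rate above the same plate's blocked-transporter control wells by more than 3 SD; inconclusive = the two repeat wells disagree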;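 also: raw slope of fluorescence over initial fluorescence between 10 and 20 s after thallium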
KCC2 secondary2: KCC2 (human) modulation, second secondary assay. shares compounds with Cl transport mod. actives 23% (n = 3,700). HEK293-KCC2, thallium flux FluoZin2 fluorescence; actives lie on both sides; F/F0 rise rate, 10–20 s post-thallium. normalized thallium flux at 10 µM;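 active = thallium flux slope more than 3 SD above or below the plate's solvent-only control mean, mostly below; inconclusive = the two repeat wells disagreed; inactive = no significant shift from solvent-only controls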
HEK293 Tl flux: acts in parental HEK cells, KCC2 counter-screen; HEK293 parental cells, thallium flux FluoZin2, ouabain; baseline-ratio fluorescence slope, 10–20 s after thallium; AID 1716; shares compounds with Cl transport mod; thallium flux rate (normalised fluorescence) at 10 µM; actives 46% (n = 3,700);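 active = thallium flux rate significantly above the same plate's solvent-only control wells, beyond their mean plus 3 SD; inconclusive = the two replicate wells gave conflicting results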
KCC2 ouabain: modulates human KCC2 on retest with ouabain; shares compounds with Cl transport mod; HEK293-KCC2, thallium flux FluoZin2 fluorescence; bidirectional: low = inhibitor, high = activator; raw Tl+ flux slope (below DMSO = inhibition, above = activation) at 10 µM; actives 48% (n = 3,700);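 active = thallium flux slope beyond 3 SD from same-plate DMSO control mean in most replicates, usually higher, sometimes lower; inconclusive = repeat tests gave conflicting results; inactive = no significant difference from controls in most replicates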;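 also: slope of initial-normalized fluorescence between seconds 10 and 20 after thallium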
HEK counter2: counter-screen for KCC2 modulators: effect in parental HEK293 cells | shares compounds with Cl transport mod | thallium flux FluoZin-2 fluorescence slope | thallium flux slope at 10 µM | actives 33% (n = 3,700) | AID 1718;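 active = thallium flux slope above the same plate's solvent-control mean plus 3 SD in both duplicate wells; inconclusive = duplicate wells that disagreed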;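 also: run without ouabain in cells lacking the KCC2 cotransporter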
Each line names hits and unclear results; the compound was inactive in the other large screens (follow-up assays come after a bar, where shown). Only a selection was taken, and hits are over-represented in it overall.

CCN1C/C(=C/c2ccc(N3CCOCC3)cc2)C(=O)/C(=C/c2ccc(N3CCOCC3)cc2)C1	Cl transport mod -5.42 | Dynein inh conf active | KCC2 sec1 0.00364 | KCC2 bumet counter 0.00161 | KCC2 secondary2 0.0297 | HEK293 Tl flux inconclusive | KCC2 ouabain 0.00886 | HEK counter2 inactive
O=C(Oc1ccccc1/C=C\C(=O)c1cc2ccccc2o1)c1ccccc1	none
COc1ccc(-c2c(-c3cc(OC)cc(OC)c3)n(C)c3ccc(-c4ccc(OC)c(F)c4)cc23)cc1	none (no result: Cl transport mod, Dynein transport, pCIP destab)
COc1cccc(C2CC(C(F)(F)F)n3nc(C(=O)Nc4c(C)n(C)n(-c5ccccc5)c4=O)cc3N2)c1 (stereo not drawn)	none
COCCNC(=O)C1(C)CCCN(C(=O)c2ccccc2OC)C1 (stereo not drawn)	none (no result: V-ATPase pHluor, Cl transport mod, Dynein transport, pCIP destab)
COc1cc(/C=C/c2cccc[n+]2C)ccc1OCC(=O)Nc1ccccc1C	none (no result: Cl transport mod, Dynein transport)
C=CCn1c(=O)c2ccccc2n2c(SCC(=O)NCC)nnc12	none (no result: Cl transport mod, Dynein transport)
Cc1ccc(OCc2ccc(C(=O)Nc3ccc(S(N)(=O)=O)cc3)o2)cc1	none
COc1ccc(NC(=O)CSc2nc(-c3ccncc3)nn2CC(=O)N2CCCC2)cc1	Cl transport mod -4.3 | KCC2 sec1 inactive | KCC2 bumet counter inactive | KCC2 secondary2 inactive | HEK293 Tl flux inactive | KCC2 ouabain inactive | HEK counter2 inactive
O=C(N/C=N/OCc1ccc(Cl)cc1Cl)NOCc1ncc(C(F)(F)F)cc1Cl	none
COc1cc(NC(=O)Cn2ncc(Cl)c(Cl)c2=O)c(C)cc1[N+](=O)[O-]	Cl transport mod -5.06, Dynein transport -3.82 | Dynein inh conf active | KCC2 sec1 inactive | KCC2 bumet counter inactive | KCC2 secondary2 inactive | HEK293 Tl flux 0.00587 | KCC2 ouabain 0.0169 | HEK counter2 inactive
CC(=O)Nc1cccc(-c2ccnc3c2CC(C)(C(=O)Nc2ccc(Cl)c(C(F)(F)F)c2)O3)c1 (stereo not drawn)	none (no result: V-ATPase pHluor, Cl transport mod, Dynein transport, pCIP destab)
Cc1ccc(S(=O)(=O)N2CCOCC2)cc1NC(=O)COC(=O)C1(C)CC1(Cl)Cl (stereo not drawn)	none (no result: Cl transport mod, Dynein transport, pCIP destab)
O=C(NCC1(N2CCCCC2)CCCCC1)c1ccc(NS(=O)(=O)c2ccccc2)cc1	none (no result: Cl transport mod, Dynein transport, pCIP destab)
COc1ccc(-n2nc(C#N)c(Cl)cc2=O)cc1	Dynein transport -5.9 | Dynein inh conf active
Cc1ccc2c(c1)N(CC(=O)c1cccc(Cl)c1)C(=O)C(C)O2 (stereo not drawn)	none
CCOc1cccc(CN2CCC(CCC(=O)NC3CC3)CC2)c1O	none (no result: Cl transport mod, Dynein transport)
COc1cc(/C=C2\SC(=O)NC2=O)ccc1Oc1ccc([N+](=O)[O-])cc1[N+](=O)[O-]	Cl transport mod -4.19, Dynein transport -3.79 | Dynein inh conf inconclusive | KCC2 sec1 inactive | KCC2 bumet counter 0.0101 | KCC2 secondary2 inactive | HEK293 Tl flux inactive | KCC2 ouabain inactive | HEK counter2 inactive
CC1CCC(C(=O)NNC(=O)c2cc(-c3ccco3)[nH]n2)CC1 (stereo not drawn)	Cl transport mod -2.9 | KCC2 sec1 inactive | KCC2 bumet counter inactive | KCC2 secondary2 inactive | HEK293 Tl flux inconclusive | KCC2 ouabain inconclusive | HEK counter2 inactive
Cc1nn(-c2ccc(F)cc2)c(-n2cccc2)c1C(=O)N1CCN(C(=O)c2ccco2)CC1	none (no result: Cl transport mod, Dynein transport)
CC1CCN(c2c(NCC3CCC(C(=O)NCCCc4ccccc4)CC3)c(=O)c2=O)CC1 (stereo not drawn)	none (no result: ABCB6 inh MLPCN, V-ATPase pHluor)
CC(C(Sc1ccccc1N)c1ccccc1)[N+](=O)[O-] (stereo not drawn)	Dynein transport -5.5 | Dynein inh conf active
C[C@@H]1CN([C@@H](C)CO)C(=O)c2cc(NC(=O)c3ccccc3)ccc2O[C@@H](C)CCCCO[C@@H]1CN(C)S(=O)(=O)c1ccc(F)cc1	none (no result: Cl transport mod, Dynein transport, pCIP destab)
CC1CCCCC12NC(=O)N(CC(=O)N1CCN(S(=O)(=O)/C=C/c3ccccc3)CC1)C2=O (stereo not drawn)	none (no result: Cl transport mod, Dynein transport, pCIP destab)
COc1cc(/C=C2/C(=O)c3cccc([N+](=O)[O-])c3C2=O)c(Br)cc1O	Cl transport mod -4.67, Dynein transport -3.52 | Dynein inh conf inactive | KCC2 sec1 inactive | KCC2 bumet counter inactive | KCC2 secondary2 inactive | HEK293 Tl flux inactive | KCC2 ouabain inactive | HEK counter2 inactive
COc1ccc(-c2nc(CN3CCC(C(=O)NCC4CCCO4)CC3)c(C)o2)cc1OC (stereo not drawn)	none (no result: Cl transport mod, Dynein transport)
O=C(Oc1coc(CSc2ncccn2)cc1=O)c1cccc([N+](=O)[O-])c1	none
Cc1ccc(-c2n[nH]c(=S)n2/N=C/c2ccc(C)o2)cc1	Cl transport mod 3.7 | KCC2 sec1 inconclusive | KCC2 bumet counter 0.0182 | KCC2 secondary2 inactive | HEK293 Tl flux 0.0143 | KCC2 ouabain 0.0259 | HEK counter2 inactive
COc1cccc(C(=O)Oc2ccccc2/C=C\C(=O)c2cc3ccccc3o2)c1	Dynein transport -4.01 | Dynein inh conf active
Cn1c(SCC(=O)Nc2nc3c(s2)CCCC3)nnc1-c1ccccc1	Cl transport mod -4.8 | KCC2 sec1 inactive | KCC2 bumet counter inactive | KCC2 secondary2 0.023 | HEK293 Tl flux inactive | KCC2 ouabain 0.018 | HEK counter2 inactive
CCOC(=O)c1c(-c2ccccc2)csc1NC(=O)/C(C#N)=C/c1ccc(O)c(OC)c1	Cl transport mod 5.25, Dynein transport -4.75 | Dynein inh conf active | KCC2 sec1 inactive | KCC2 bumet counter 0.0113 | KCC2 secondary2 inactive | HEK293 Tl flux 0.00948 | KCC2 ouabain inactive | HEK counter2 inactive
CCOc1ccc2nc(SC3CC(=O)N(c4ccc(OC)cc4OC)C3=O)sc2c1 (stereo not drawn)	Cl transport mod 5.75, Dynein transport -4.9 | Dynein inh conf active | KCC2 sec1 inactive | KCC2 bumet counter 0.013 | KCC2 secondary2 inactive | HEK293 Tl flux 0.0143 | KCC2 ouabain inconclusive | HEK counter2 0.0173
CC12CCC(=O)N1C(C(=O)Nc1ccccc1N1CCCCC1)CS2 (stereo not drawn)	none (no result: Cl transport mod, Dynein transport, pCIP destab)
